How the values were obtained:
[1] = target: Fibroblast growth factor receptor (Homo sapiens, UniProt P22607+P11362+P22455+P21802); assay: Inhibitory concentration of compound against human fibroblast growth factor receptor; type: protein assay
[2] = target: Platelet-derived growth factor receptor (Mus musculus, UniProt P05622+P26618); assay: Inhibitory concentration of compound against mouse Platelet-derived growth factor receptor
[3] = target: Proto-oncogene tyrosine-protein kinase Src (Gallus gallus, UniProt P00523); assay: Inhibition of chicken c-Src tyrosine kinase
Outline: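 Recombinant avian c-Src expressed in baculovirus-infected insect cells, immunopurified on polystyrene beads carrying a covalently linked Src-specific monoclonal antibody. The enzyme-bead suspension was assayed in vitro with 40 µM ATP, measuring 32P-phosphate transfer into a trichloroacetic acid-precipitable random glutamate/tyrosine (4:1) copolymer. The IC50 was in µM.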

[4] = target: Epidermal growth factor receptor (Homo sapiens, UniProt P00533); assay: Inhibition of human epidermal growth factor receptor
Chain of Epidermal growth factor receptor (P00533 whole entry): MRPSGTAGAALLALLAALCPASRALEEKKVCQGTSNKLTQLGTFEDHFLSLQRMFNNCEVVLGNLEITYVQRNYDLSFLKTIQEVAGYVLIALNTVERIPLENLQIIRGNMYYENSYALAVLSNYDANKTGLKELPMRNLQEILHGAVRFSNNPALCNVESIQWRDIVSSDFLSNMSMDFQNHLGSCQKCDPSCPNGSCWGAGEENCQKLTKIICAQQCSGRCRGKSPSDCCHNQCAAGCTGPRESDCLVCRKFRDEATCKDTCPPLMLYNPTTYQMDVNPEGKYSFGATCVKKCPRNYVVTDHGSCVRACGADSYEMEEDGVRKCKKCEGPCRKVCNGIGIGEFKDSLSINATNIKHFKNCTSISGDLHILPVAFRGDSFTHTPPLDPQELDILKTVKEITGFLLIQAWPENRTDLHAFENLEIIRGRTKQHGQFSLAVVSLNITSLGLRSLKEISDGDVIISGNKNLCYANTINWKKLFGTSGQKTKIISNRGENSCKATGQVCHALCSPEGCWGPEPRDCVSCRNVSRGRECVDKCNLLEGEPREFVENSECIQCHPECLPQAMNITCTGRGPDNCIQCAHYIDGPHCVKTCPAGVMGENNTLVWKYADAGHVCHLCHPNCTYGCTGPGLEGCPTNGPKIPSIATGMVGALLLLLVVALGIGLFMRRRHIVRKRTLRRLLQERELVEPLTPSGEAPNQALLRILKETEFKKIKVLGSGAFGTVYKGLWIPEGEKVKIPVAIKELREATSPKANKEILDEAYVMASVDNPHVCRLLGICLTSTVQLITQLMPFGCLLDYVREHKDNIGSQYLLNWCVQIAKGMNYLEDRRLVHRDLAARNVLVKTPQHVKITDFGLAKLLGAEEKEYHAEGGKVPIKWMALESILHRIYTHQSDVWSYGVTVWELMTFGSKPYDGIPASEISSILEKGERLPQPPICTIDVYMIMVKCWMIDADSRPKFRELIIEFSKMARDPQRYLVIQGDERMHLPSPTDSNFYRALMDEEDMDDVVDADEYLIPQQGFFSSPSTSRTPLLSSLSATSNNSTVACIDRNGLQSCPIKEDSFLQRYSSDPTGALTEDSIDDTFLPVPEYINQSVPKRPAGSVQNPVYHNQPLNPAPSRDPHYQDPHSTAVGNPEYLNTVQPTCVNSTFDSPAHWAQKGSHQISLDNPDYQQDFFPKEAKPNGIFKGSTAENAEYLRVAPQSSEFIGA

What does the source list for COc1cc(OC)cc(-c2cc3cnc(N)nc3n(C)c2=O)c1?
IC50 [1]: 0.126 µM; IC50 [2]: 43.1 µM; IC50 [3]: > 50 µM

With CCN(CC)CCOc1cccc(Nc2ncc3cc(-c4c(Cl)cccc4Cl)c(=O)n(C)c3n2)c1 as the molecule, how does the IC50 [3] read?
Its IC50 is 0.009 µM.

COc1ccc(NC(=O)Nc2nc3nc(NCCCN4CCN(C)CC4)ncc3cc2-c2c(Cl)cccc2Cl)cc1 was tested. Which IC50 [4] did it give?
Its IC50 is 0.72 µM.

What about the IC50 [3] of the same molecule?
Its IC50 is 0.028 µM.

What does the source list for CN1CCN(CCCNc2ncc3cc(-c4c(Cl)cccc4Cl)c(=O)n(C)c3n2)CC1?
IC50 [1]: 0.348 µM; IC50 [2]: 2.7 µM; IC50 [3]: 0.237 µM

Which results are given for CN(C)c1ncc2cc(-c3c(Cl)cccc3Cl)c(=O)n(C)c2n1?
IC50 [1]: > 50 µM; IC50 [4]: > 50 µM; IC50 [2]: > 50 µM; IC50 [3]: > 50 µM

COc1cc(OC)cc(-c2cc3cnc(N)nc3nc2NC(=O)NC(C)(C)C)c1 was tested. Which IC50 [3] did it give?
Its IC50 is greater than 50 µM.

Which IC50 [1] does the source give for CCOc1cc(OCC)cc(-c2cc3cnc(N)nc3nc2NC(=O)NC(C)(C)C)c1 here?
Its IC50 is 1.65 µM.

And the IC50 [2]?
The IC50 was greater than 50 µM.

And the IC50 [3]?
The IC50 was greater than 50 µM.

How did the IC50 [1] turn out when CC(C)(C)NC(=O)Nc1nc2nc(N)ncc2cc1-c1cc(C(F)(F)F)cc(C(F)(F)F)c1 was run?
Its IC50 is greater than 50 µM.

What about the IC50 [2] of the same molecule?
Its IC50 is greater than 50 µM.

What about the IC50 [3] of the same molecule?
The IC50 was greater than 50 µM.

What does the source list for CN(C)c1cc(-c2cc3cnc(N)nc3nc2NC(=O)NC(C)(C)C)cc(N(C)C)c1?
IC50 [1]: > 16 µM; IC50 [2]: > 50 µM; IC50 [3]: > 50 µM

For Cn1c(=O)c(-c2c(Cl)cccc2Cl)cc2cnc(Nc3ccc(CC(=O)O)cc3)nc21, which IC50 [1] is on record?
The IC50 was 0.061 µM.

What about the IC50 [2] of the same molecule?
The IC50 was 0.07 µM.

What about the IC50 [3] of the same molecule?
Its IC50 is 0.01 µM.

How did the IC50 [1] turn out when Cn1c(=O)c(-c2c(Cl)cccc2Cl)cc2cncnc21 was run?
Its IC50 is greater than 50 µM.

What about the IC50 [4] of the same molecule?
The IC50 was greater than 50 µM.

And the IC50 [2]?
Its IC50 is greater than 50 µM.

And the IC50 [3]?
Its IC50 is greater than 10 µM.

With CN1CCN(CCCNc2ncc3cc(-c4c(Cl)cccc4Cl)c(NC(=O)NC4CCCCC4)nc3n2)CC1 as the molecule, how does the IC50 [4] read?
The IC50 was 0.88 µM.

CN1CCN(c2ccc(Nc3ncc4cc(-c5c(Cl)cccc5Cl)c(=O)n(C)c4n3)cc2)CC1 was tested. Which IC50 [1] did it give?
The IC50 was 0.051 µM.

And the IC50 [2]?
The IC50 was 0.115 µM.

What does the source list for CN1CCN(CCCNc2ncc3cc(-c4c(Cl)cccc4Cl)c(NC(=O)NCc4ccccc4)nc3n2)CC1?
IC50 [4]: 0.98 µM; IC50 [3]: 0.03 µM

Cc1ncc2cc(-c3c(Cl)cccc3Cl)c(=O)n(C)c2n1 was tested. Which IC50 [1] did it give?
The IC50 was greater than 50 µM.

And the IC50 [4]?
The IC50 was greater than 50 µM.

And the IC50 [2]?
The IC50 was greater than 50 µM.

What about the IC50 [3] of the same molecule?
Its IC50 is greater than 50 µM.

Source: ChEMBL document CHEMBL1131506, “Development of a binding model to protein tyrosine kinases for substituted pyrido[2,3-d]pyrimidine inhibitors” (J Med Chem, 1998)
